From ChEMBL document CHEMBL1123734, “Resolution, absolute stereochemistry, and enantioselective activity of nomifensine and hexahydro-1H-indeno[1,2-b]pyridines” (J Med Chem, 1987) come the findings set out here.

Data set [1] has as its system Mus musculus. The experiment in a line: Antidepressant potential was assessed by the prevention of tetrabenazine-induced ptosis in mice by intraperitoneal administration. The class given is functional. A digest of the protocol: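 Male NMRI mice (SPF-71, KF), 20-30 g, randomly assigned to groups of 10. Compounds dissolved in 1% methylcellulose and given ip at 10 mL/kg body weight. Ptosis procedure follows an earlier cited method.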

The species entered for data set [2] is Rattus norvegicus. The experiment in a line: In vitro inhibition of [14C]norepinephrine uptake into rat hypothalamus. It counts as functional, organism-based.
Data set [3] concerns Mus musculus. The experiment in a line: (§1) Lethal dose (toxicity) was determined by intraperitoneal administration in mice. It counts as organism-based. The settings on record: in vivo, ip. In a few lines: (§2)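 Male NMRI mice (SPF-71, KF), 20-30 g, randomly assigned to groups of 10. Compounds were dissolved in 1% methylcellulose and given intraperitoneally at 10 mL/kg body weight.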

The species named for data set [4] is Rattus norvegicus. Briefly: In vitro inhibition of [3H]dopamine uptake into rat corpus striatum. The class given is functional, organism-based.
Data set [5] concerns Mus musculus. The experiment in a line: Antidepressant potential was assessed by the prevention of tetrabenazine-induced ptosis in mice by intraperitoneal administration; Inactive. The class given is functional. The settings on record: ip.
Data set [6] deals with Mus musculus. Briefly: Antidepressant potential was assessed by the potentiation of yohimbine-induced toxicity in mice by intraperitoneal administration. It counts as functional. A digest of the protocol: (§3)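 Male NMRI mice (SPF-71, KF), 20-30 g, were randomized into groups of 10. Compounds were dissolved in 1% methylcellulose, dosed at 10 mL/kg, and given ip 30 min before yohimbine hydrochloride (20 mg/kg sc). Deaths were counted after 18 h. ED50 was the dose at which 50% of animals died.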

For data set [7], the system named is Mus musculus. The experiment in a line: Antidepressant potential was assessed by the potentiation of yohimbine-induced toxicity in mice by intraperitoneal administration; Inactive. The class given is functional. The settings on record: ip. A digest of the protocol: as §3
Data set [8] in a line: as §1. The class given is organism-based. The settings on record: mouse, in vivo, ip. A digest of the protocol: as §2
The nature of data set [9]: (§4) Lethal dose (toxicity) was determined by intraperitoneal administration in mice. To be noted: mouse, in vivo, ip. The class given is organism-based. A digest of the protocol:
as §2

Data set [10] concerns Mus musculus. The experiment in a line: Antidepressant potential was assessed by the potentiation of yohimbine-induced toxicity in mice by intraperitoneal administration. The class given is functional. A digest of the protocol:
as §3

The species entered for data set [11] is Rattus norvegicus. Briefly: In vitro inhibition of [3H]5-HT uptake into rat whole brain. It counts as functional, organism-based.
Data set [12] concerns Mus musculus. Briefly: Antidepressant potential was assessed by the prevention of tetrabenazine-induced ptosis in mice by intraperitoneal administration. It counts as functional.
The subject of data set [13] is Mus musculus. The data set is described as §4. The class given is organism-based. To be noted: in vivo, ip. In a few lines: as §2
Where [14] appears, read: Mus musculus, ip, read-out: ED50.

Where “and” joins values, the source holds several entries; their conditions need not be identical. Identical values can stand only once. Some results are limits rather than exact numbers.

Consider `CN1CCC[C@@H]2[C@@H](c3ccccc3)c3ccccc3[C@@H]21`, for which the ED50 (as a rule, the dose that gives a 50% effect, or the effect in half of the subjects) stood at 0.37 mg/kg in the data set on Mus musculus [1], 10 mg/kg in the data set with Mus musculus [5], 0.86 mg/kg in the data set on Mus musculus [6] and 5 mg/kg with Mus musculus [7]. In addition, the IC50 (as a rule, the midpoint of a concentration-inhibition curve) in the data set listed under Rattus norvegicus [2] was 500 nM and 60 nM; in the data set filed under Rattus norvegicus [4], 300 nM. Moreover, in the data set with Mus musculus [3], the LD50 (as a rule, the dose at which mortality reaches 50%) was 72 mg/kg and 91 mg/kg.
Consider `Nc1ccc([C@H]2c3ccccc3[C@@H]3NCCC[C@H]23)cc1`, for which the IC50 was 5 nM and 15 nM in the data set listed under Rattus norvegicus [2]; 20 nM and 50 nM in the data set filed under Rattus norvegicus [4]; greater than 10000 nM in the data set filed under Rattus norvegicus [11] (Rattus norvegicus, 1 h). Also, the LD50 in data set [8] came to 78 mg/kg; in data set [9], 43 mg/kg. Further, the ED50 in the data set with Mus musculus [10] was 0.07 mg/kg and 0.15 mg/kg.
On to `CCCN1CCC[C@@H]2[C@@H](c3ccccc3)c3ccccc3[C@@H]21`, for which the ED50 in the data set with Mus musculus [1] (setting [14]) amounted to 0.4 mg/kg; in the data set on Mus musculus [5], 5 mg/kg; in the data set on Mus musculus [6] it was 1.2 mg/kg; with Mus musculus [7], 5 mg/kg. Besides, the IC50 in the data set listed under Rattus norvegicus [2] is 36 nM and 200 nM; in the data set filed under Rattus norvegicus [4], 40 nM and 200 nM; in the data set listed under Rattus norvegicus [11], greater than 10000 nM. Moreover, the values for the LD50 (with Mus musculus [3]; in data set [8]) were 35 mg/kg and 39 mg/kg, respectively.
As for `CN1CCC[C@@H]2[C@@H](c3ccccc3)c3ccccc3[C@@H]21` (racemic), the ED50 came out at 0.4 mg/kg in the data set with Mus musculus [1] (setting [14]) and 1.3 mg/kg in the data set on Mus musculus [6] (setting [14]). Further, the results for the IC50 in the data set filed under Rattus norvegicus [2], in the data set filed under Rattus norvegicus [4] and in the data set filed under Rattus norvegicus [11] were 120 nM, 100 nM and 10000 nM, respectively. This molecule also came in with an LD50 in data set [8] of 46.7 mg/kg.
With `Nc1ccc([C@H]2c3ccccc3[C@@H]3NCCC[C@H]23)cc1` (racemic), the results for the ED50 in the data set on Mus musculus [12] and with Mus musculus [10] were 0.044 mg/kg and 0.06 mg/kg, respectively. Moreover, the IC50 turned out to be 18 nM in the data set listed under Rattus norvegicus [2] and 44 nM in the data set filed under Rattus norvegicus [4]. The LD50 with Mus musculus [13] amounted to 37 mg/kg.
For `CCCN1CCC[C@@H]2[C@@H](c3ccccc3)c3ccccc3[C@@H]21` (racemic), the ED50 with Mus musculus [1] came to 0.8 mg/kg; with Mus musculus [6], 3.5 mg/kg. For the same molecule, the IC50 in the data set filed under Rattus norvegicus [2] was 410 nM; in the data set filed under Rattus norvegicus [4] it was 110 nM; in the data set listed under Rattus norvegicus [11] it was greater than 10000 nM. Further, in the data set with Mus musculus [3], the LD50 was 57 mg/kg.
In the case of `CN1Cc2c(N)cccc2C(c2ccccc2)C1` (racemic) [NOMIFENSINE], the LD50 with Mus musculus [13] stood at 141 mg/kg. For the same molecule, the ED50 with Mus musculus [10] came to 1.1 mg/kg.
Take `CN1Cc2c(N)cccc2C(c2ccccc2)C1` (stereo in doubt; (+)) [NOMIFENSINE]: in the data set with Mus musculus [13], the LD50 came out at 49.5 mg/kg. Further, the ED50 with Mus musculus [10] came out at 0.55 mg/kg.
For `CN1Cc2c(N)cccc2C(c2ccccc2)C1` (stereo in doubt; (-)) [NOMIFENSINE], in that order: 170 mg/kg and 20.2 mg/kg.
